In ChEMBL document CHEMBL3351601, “2-(4-Chlorobenzyl)-6-arylimidazo[2,1-b][1,3,4]thiadiazoles: synthesis, cytotoxic activity and mechanism of action” (Eur J Med Chem, 2014):
Activity calls are given as the source filed them. The calls are words filed in the database; no cut-off is given here.

What was measured:
[1] = tested on: L1210; assay: Cytotoxicity against mouse L1210 cells after 48 hrs by Coulter counting method; type: functional, cell-based; conditions: L1210, 48 h
Summary of the method: (§1)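 (5–7.5) × 10⁴ tumour cells per well with test compound. Proliferation ran 48 h for L1210 and 72 h for CEM and HeLa, at 37 °C in humidified CO₂. Cells counted in a Coulter counter. IC50 taken as the concentration that inhibited cell proliferation by 50%.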

[2] = tested on: CCRF-CEM; assay: Cytotoxicity against human CEM cells after 72 hrs by Coulter counting method; type: cell-based; summary of the method: as §1
[3] = tested on: HeLa; assay: Cytotoxicity against human HeLa cells after 72 hrs by Coulter counting method; type: functional, cell-based; summary of the method: as §1
[4] = tested on: REH; assay: Cytotoxicity against human REH cells after 48 to 72 hrs; type: functional, cell-based
Summary of the method: (§2)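 REH and K562 cells at 0.5 × 10⁵ cells/ml, given 0–10 μM compound, with a DMSO vehicle control. Read at 48 and 72 h by trypan blue dye exclusion (cells precultured 24 h before dosing) and by MTT. Three independent experiments, MTT in duplicate.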

[5] = tested on: K562; assay: Cytotoxicity against human K562 cells after 48 to 72 hrs; type: functional, cell-based; summary of the method: as §2
[6] = tested on: REH; assay: Cell cycle arrest in human REH cells at 0.1 to 1 uM after 48 hrs using propidium iodide by flow cytometry; type: functional, cell-based
Summary of the method: (§3)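 REH cells (0.5 × 10⁵ cells/ml) precultured 24 h, then exposed to 0, 0.1, 0.5 or 1 μM compound for 48 h. Harvested, fixed in 70% chilled ethanol, stained with propidium iodide, analysed by flow cytometry, at least 10,000 cells per sample. Phase distribution from histograms, two independent experiments.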

[7] = tested on: REH; assay: Effect on cell cycle progression in human REH cells at 0.1 to 1 uM after 48 hrs using propidium iodide by flow cytometry; type: functional, cell-based; summary of the method: as §3
[8] = tested on: REH; assay: Cell cycle arrest in human REH cells assessed as accumulation at sub-G1 phase at 0.1 to 1 uM after 48 hrs using propidium iodide by flow cytometry; type: functional, cell-based; summary of the method: as §3
[9] = tested on: REH; assay: Induction of apoptosis in human REH cells assessed as ROS production at 1 uM after 5 mins using H2DCFDA by flow cytometry (reference value: 0.11%); type: functional
[10] = tested on: REH; assay: Induction of apoptosis in human REH cells assessed as ROS production at 1 uM after 15 mins using H2DCFDA by flow cytometry (reference value: 0.11%); type: functional
[11] = tested on: REH; assay: Induction of apoptosis in human REH cells assessed as ROS production at 1 uM after 30 mins using H2DCFDA by flow cytometry (reference value: 0.11%); type: functional
[12] = tested on: REH; assay: Induction of apoptosis in human REH cells assessed as ROS production at 1 uM after 60 mins using H2DCFDA by flow cytometry (reference value: 0.11%); type: functional
[13] = tested on: REH; assay: Induction of apoptosis in human REH cells assessed as ROS production at 1 uM after 5 to 60 mins using H2DCFDA by flow cytometry (reference value: 0.11%); type: functional
[14] = tested on: REH; assay: Induction of apoptosis in human REH cells assessed as DNA fragmentation at 0.5 uM after 48 hrs by agarose gel electrophoresis; type: functional, cell-based
Summary of the method: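 REH cells given 0, 0.1, 0.5, 1 and 5 μM for 48 h, DMSO vehicle control. Cells lysed in Triton X-100/proteinase K buffer at 55 °C for 5 h, then RNase (50 μg/ml) 1 h at 37 °C. DNA precipitated with sodium acetate/isopropanol and run on 2% agarose at 50 V for 3 h.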

[15] = tested on: REH; assay: Induction of apoptosis in human REH cells assessed as viable cells at 1 uM after 48 hrs using propidium iodide/annexin-V by flow cytometry (reference value: 72.6 %); type: functional; conditions: read-out: Activity
Summary of the method: (§4)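 REH cells given 1 μM compound for 48 h alongside DMSO controls. Harvested, washed in PBS, resuspended in binding buffer (10 mM HEPES pH 7.4, 144 mM NaCl, 25 mM CaCl₂).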

[16] = tested on: REH; assay: Induction of apoptosis in human REH cells assessed as early apoptotic cells at 1 uM after 48 hrs using propidium iodide/annexin-V by flow cytometry (reference value: 16.2 %); type: functional; summary of the method: as §4
[17] = tested on: REH; assay: Induction of apoptosis in human REH cells assessed as late apoptotic cells at 1 uM after 48 hrs using propidium iodide/annexin-V by flow cytometry (reference value: 8.7 %); type: functional; summary of the method: as §4
[18] = tested on: REH; assay: Induction of apoptosis in human REH cells assessed as necrotic cells at 1 uM after 48 hrs using propidium iodide/annexin-V by flow cytometry (reference value: 2.5 %); type: functional; summary of the method: as §4
[19] = tested on: REH; assay: Induction of apoptosis in human REH cells assessed as loss of mitochodrial membrane potential at 0.5 to 1 uM after 48 hrs using JC-1 staining by flow cytometry; type: functional, cell-based
Summary of the method: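 REH cells exposed to 0.5 or 1 μM compound for 48 h, then incubated with 0.5 μM JC-1 for 20 min at 37 °C, washed and read by flow cytometry. Green-to-red fluorescence ratio reported. 2,4-DNP as positive control, DMSO-treated cells as controls. Two independent experiments.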

[20] = tested on: REH; assay: Cytotoxicity against human REH cells at 0.5 uM after 48 hrs using ethidium bromide staining by live-dead assay relative to 293T cells; type: functional
Summary of the method: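 REH and 293T cells seeded at 1 × 10^5/ml, exposed to 0.5 μM compound for 48 h; DMSO vehicle control. Harvested cells stained with ethidium bromide (5 μg/ml), which enters membrane-compromised dead cells, and dead fraction quantified by flow cytometry. REH cultured in RPMI1640, 293T in DMEM, both with 10% FBS, penicillin/streptomycin, 37 °C, 5% CO2.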

[21] = Ratio of melphalan IC50 to compound IC50 for human CEM cells after 48 to 72 hrs by Coulter counter cell counting; conditions: CCRF-CEM (CEM) cells
[22] = tested on: HeLa; assay: Ratio of melphalan IC50 to compound IC50 for human HeLa cells after 48 to 72 hrs by Coulter counter cell counting
[23] = tested on: L1210; assay: Ratio of melphalan IC50 to compound IC50 for mouse L1210 cells after 48 to 72 hrs by Coulter counter cell counting

Compound	IC50 [1] [µM]	IC50 [2] [µM]	IC50 [3] [µM]	other results
O=c1oc2ccccc2cc1-c1nc2sc(Cc3ccc(Cl)cc3)nn2c1Br	5.2	3.7	4.5	–
O=Cc1c(-c2ccc(Br)cc2)nc2sc(Cc3ccc(Cl)cc3)nn12	4.6	4	4.2	–
O=Cc1c(-c2ccc(Cl)cc2)nc2sc(Cc3ccc(Cl)cc3)nn12	15	5.8	16	–
Clc1ccc(Cc2nn3cc(-c4ccc(Cl)cc4Cl)nc3s2)cc1	247	> 250	109	–
O=c1oc2ccccc2cc1-c1cn2nc(Cc3ccc(Cl)cc3)sc2n1	> 10	> 10	> 10	–
COc1ccc(-c2nc3sc(Cc4ccc(Cl)cc4)nn3c2SC#N)cc1	16	10	9	–
Clc1ccc(Cc2nn3cc(-c4ccc(Br)cc4)nc3s2)cc1	> 250	> 250	> 250	–
N#CSc1c(-c2ccccc2)nc2sc(Cc3ccc(Cl)cc3)nn12	24	14	12	–
Cc1ccc(-c2nc3sc(Cc4ccc(Cl)cc4)nn3c2Br)cc1	> 250	> 250	> 250	–
O=Cc1c(-c2ccc([N+](=O)[O-])cc2)nc2sc(Cc3ccc(Cl)cc3)nn12	15	13	17	–
Clc1ccc(Cc2nn3c(Br)c(-c4ccc(Br)cc4)nc3s2)cc1	> 250	238	188	–
Clc1ccc(Cc2nn3cc(-c4ccccc4)nc3s2)cc1	> 250	> 250	> 250	–
Clc1ccc(Cc2nn3c(Br)c(-c4ccccc4)nc3s2)cc1	> 250	> 250	> 250	–
COc1ccc(-c2nc3sc(Cc4ccc(Cl)cc4)nn3c2Br)cc1	63	58	66	–
N[C@@H](Cc1ccc(N(CCCl)CCCl)cc1)C(=O)O [MELPHALAN]	–	1.4	–	–
Fc1ccc(-c2cn3nc(Cc4ccc(Cl)cc4)sc3n2)cc1	> 250	> 250	> 250	–
N#CSc1c(-c2ccc(Cl)cc2Cl)nc2sc(Cc3ccc(Cl)cc3)nn12	49	46	18	–
N#CSc1c(-c2ccc(Br)cc2)nc2sc(Cc3ccc(Cl)cc3)nn12	81	61	22	–
N#CSc1c(-c2ccc(F)cc2)nc2sc(Cc3ccc(Cl)cc3)nn12	23	24	20	–

Compound	IC50 [1] [µM]	IC50 [2] [µM]	IC50 [3] [µM]	other results
N#CSc1c(-c2cc3ccccc3oc2=O)nc2sc(Cc3ccc(Cl)cc3)nn12	1.3	1.4	1	IC50 [4]: 6.2 µM; IC50 [5]: 3.1 µM
Clc1ccc(Cc2nn3c(Br)c(-c4ccc(Cl)cc4Cl)nc3s2)cc1	31	106	118	–
Cc1ccc(-c2nc3sc(Cc4ccc(Cl)cc4)nn3c2SC#N)cc1	32	22	22	–
Fc1ccc(-c2nc3sc(Cc4ccc(Cl)cc4)nn3c2Br)cc1	> 250	> 250	> 250	–
Cc1ccc(-c2nc3sc(Cc4ccc(Cl)cc4)nn3c2C=O)cc1	23	17	21	–
N#CSc1c(-c2ccc(Cl)cc2)nc2sc(Cc3ccc(Cl)cc3)nn12	49	30	20	–
O=[N+]([O-])c1ccc(-c2nc3sc(Cc4ccc(Cl)cc4)nn3c2Br)cc1	94	73	> 250	–
c1ccc([C@H]2CN3CCSC3=N2)cc1 [LEVAMISOLE]	206	> 250	250	–
O=Cc1c(-c2ccc(Cl)cc2Cl)nc2sc(Cc3ccc(Cl)cc3)nn12	82	79	64	–
O=[N+]([O-])c1ccc(-c2cn3nc(Cc4ccc(Cl)cc4)sc3n2)cc1	214	> 250	> 250	–
Cc1ccc(-c2cn3nc(Cc4ccc(Cl)cc4)sc3n2)cc1	> 250	> 250	> 250	–
N#CSc1c(-c2ccc([N+](=O)[O-])cc2)nc2sc(Cc3ccc(Cl)cc3)nn12	50	20	16	–
O=Cc1c(-c2ccc(F)cc2)nc2sc(Cc3ccc(Cl)cc3)nn12	20	17	20	–
COc1ccc(-c2cn3nc(Cc4ccc(Cl)cc4)sc3n2)cc1	38	> 250	> 250	–
O=Cc1c(-c2ccccc2)nc2sc(Cc3ccc(Cl)cc3)nn12	20	22	45	–
COc1ccc(-c2nc3sc(Cc4ccc(Cl)cc4)nn3c2C=O)cc1	5.3	3.8	6	–
Clc1ccc(Cc2nn3cc(-c4ccc(Cl)cc4)nc3s2)cc1	> 250	> 250	95	–
O=Cc1c(-c2cc3ccccc3oc2=O)nc2sc(Cc3ccc(Cl)cc3)nn12	0.89	0.75	0.9	IC50 [4]: 0.67 µM; IC50 [5]: 0.9 µM; Activity [6]: inactive; Activity [7]: inactive; Activity [8]: Active; Activity [9]: 0.16%; Activity [10]: 0.12%; Activity [11]: 0.13%; Activity [12]: 0.16%; Activity [13]: 36.99%; Activity [14]: Active; viability at 1 µM [15]: 54.8%; Activity [16]: 21.5%; Activity [17]: 14.6%; Activity [18]: 9.1%; Activity [19]: Active; fold change (FC) [20]: 6; selectivity ratio [21]: 3; Ratio IC50 [22]: 3; Ratio IC50 [23]: 3
Clc1ccc(Cc2nn3c(Br)c(-c4ccc(Cl)cc4)nc3s2)cc1	> 250	> 250	> 250	–
